This is a sample that favours compounds with a hit; in the whole collection about 2% have one here.
CAL PDZ FP-1: inhibitors of human CAL PDZ peptide binding | inhibition, % at 20 µM | AID 504414 | purified CAL PDZ, TMR-peptide fluorescence polarization, 1 h | actives 0.02% (n = 330,000) | Q9HD26;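 active = highest replicate inhibition of at least 40%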;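 note: plate controls were DMSO neutral control wells for no effect and unlabeled competitor peptide control wells for full effect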
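Material: tagged CAL PDZ protein CerCALP, purified; buffer or medium: sodium phosphate/NaCl buffer pH 7.4 with TCEP, IgG, Thesit; also added: fluorescent TMR peptide probe; schedule: 1 h incubation at room temperature before polarization reading; technique: fluorescence polarization from S- and P-plane intensities, G-factor corrected; control set: unlabelled peptide and DMSO controls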
S100A4 inh HTS: inhibitors of human S100A4 binding to myosin IIA peptide; P26447; S100A4/TAMRA-MyoIIA peptide fluorescence polarization; inhibition, % at 10.7 µM; actives 0.14% (n = 360,000); AID 652163;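 active = mean inhibition of at least 70% across replicates, with every replicate also reaching that level; inconclusive = mean inhibition reaches 70% but some replicates fall short; inactive = mean inhibition below 70%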
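Material: S100A4 monomer protein | Medium: HEPES pH 7.2 with CaCl2, KCl, NaCl, DTT, Triton | Reagent: Labelled myosin peptide probe, 5 nM | Doses: One dose per compound | Times: 5 min incubation before reading | Benchmarks: Neutral control DMSO, positive control TFP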
CAL PDZ FP-2: inhibitors of human CAL PDZ peptide binding; Q9HD26; purified CAL PDZ, TMR-peptide fluorescence polarization, 1 h; AID 602252; actives 0.92% (n = 300,000); inhibition, % at 24.9 µM;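 active = mean inhibition of at least 30% with at least half of replicates also reaching 30%; inconclusive = no clear call, values can overlap the other calls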;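 note: 0% = DMSO neutral control and 100% = excess unlabeled competitor peptide PRC23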
dFosB act: activators of mouse delta FosB homodimer. AID 493131. actives 0.99% (n = 340,000). purified delta FosB, TAMRA-CDK5 oligo fluorescence polarization; percent of positive-control signal above neutral wells. activation, % at 25 µM;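 active = mean activation above about 17%, with every replicate also reaching it, limit read from the data, passing the limit was not always enough; inconclusive = only one of the two conditions met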
Statin myotox sup: protects C2C12 myotubes from simvastatin toxicity. rescue of ATP level, % at 7.49 µM. actives 0.78% (n = 330,000). AID 602340. ATP luminescence, 48 h; scaled: DMSO 0, geranylgeraniol control 100;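 active = mean ATP rescue above about 67%, or every replicate alone reaching that limit, limit read from the data, passing the limit was not always enough; inconclusive = no clear call, values can overlap the other calls; inactive = mean under the limit and some replicate under it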;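 note: myotubes were challenged with 10 µM simvastatin during compound exposure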
CDK5 inh: CDK5/p35 (human) kinase inhibition; Q00535+Q15078; AID 488839; actives 0.01% (n = 330,000); Recombinant CDK5/p35, ADP-Glo luminescence, 60 min; inhibition, % at 10 µM;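 active = highest replicate inhibition of at least 50% and at least 75% of replicates reaching 50%; inconclusive = only one of the two criteria met; inactive = both criteria failed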;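 note: plate controls were DMSO neutral control for no effect and GW8510 at 10 µM for full effect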
Target sequence (Q00535 whole entry, looked up): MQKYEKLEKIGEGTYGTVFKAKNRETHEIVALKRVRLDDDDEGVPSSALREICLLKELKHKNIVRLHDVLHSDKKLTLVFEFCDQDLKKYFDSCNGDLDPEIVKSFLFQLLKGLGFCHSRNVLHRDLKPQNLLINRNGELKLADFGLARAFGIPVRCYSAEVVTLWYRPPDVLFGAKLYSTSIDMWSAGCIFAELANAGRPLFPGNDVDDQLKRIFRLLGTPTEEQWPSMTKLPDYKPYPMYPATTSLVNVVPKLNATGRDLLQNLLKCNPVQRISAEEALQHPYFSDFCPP
Target sequence (Q15078 whole entry, looked up): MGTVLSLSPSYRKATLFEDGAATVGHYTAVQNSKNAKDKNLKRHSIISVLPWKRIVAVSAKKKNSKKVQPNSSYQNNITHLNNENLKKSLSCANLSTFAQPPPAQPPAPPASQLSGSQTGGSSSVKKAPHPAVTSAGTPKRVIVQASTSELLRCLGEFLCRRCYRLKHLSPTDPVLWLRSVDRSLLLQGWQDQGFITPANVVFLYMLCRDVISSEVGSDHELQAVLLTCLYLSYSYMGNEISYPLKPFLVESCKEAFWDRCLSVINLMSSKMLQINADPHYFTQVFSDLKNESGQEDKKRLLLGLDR
* = called active by the depositor; ? = inconclusive; nt = no result shown.

SMILES	CAL PDZ FP-1	S100A4 inh HTS	CAL PDZ FP-2	dFosB act	Statin myotox sup	CDK5 inh
CN(C)/C=N/c1sc2c(c1C(N)=O)CCCC2	1	3	-2	-7	0	1
COC(=O)c1cc(OC)c(OC)cc1NC(=O)c1ccc(OC)c(OC)c1	-3	nt	-3	19*	-8	0
O=C(Nc1ccc(N2CCCC2)cc1)c1cccc(-c2cc3ccccc3oc2=O)c1	1	-2	10	17*	15	-1
CCOc1ccccc1Nc1ncnc2ccccc12	-1	nt	-7	8	86*	1
Cc1oc(-c2ccccc2)nc1C(=O)OCC(=O)NC(=O)NCC(C)C	0	nt	37*	-11	10	-1
Oc1ccc(C=NNC(=S)Nc2ccc(F)cc2)c(O)c1	0	-1	32*	0	7	2
Cc1cc(C(F)(F)F)nn1CC(=O)NCc1ccco1	-1	7	1	6	3	1
CC(C)C(NC(=O)c1cccs1)C(=O)NC1=NCCS1 (stereo unspecified)	-1	nt	9	9	31	-2
Nc1cc(=O)[nH]c(SCC(=O)Nc2cc(S(=O)(=O)N3CCCCCC3)ccc2Cl)n1	-1	-1	-2	37*	1	-2
CC(C)Oc1ccc(C2CNC(=O)C2)cc1 (stereo unspecified)	-2	-2	nt	-7	26	2
COc1ccc2[nH]c(=O)c(CN(CCc3ccccc3)C(C)=O)cc2c1	0	nt	-2	-1	114*	-2
CCN(CC(=O)Nc1ccc(N2CCOCC2)cc1)Cc1nc2ccccc2c(=O)[nH]1	0	nt	5	4	-22	2
Cc1ccc2ccc(C(Nc3cccc(C(F)(F)F)c3)c3cccnc3)c(O)c2n1 (stereo unspecified)	0	2	43*	-2	2	-1
CN(C)CCCNC1=CC(=O)CC(c2ccccc2)C1 (stereo unspecified)	-1	2	-2	-1	nt	1
[O-][n+]1onc2c1CCc1nnc(-c3ccccc3)cc1-2	1	nt	-1	3	nt	0
CCn1c(CSc2nc(C)cc(C)n2)nnc1SCC(=O)Nc1nc(-c2ccccc2)cs1	0	nt	0	-2	117*	1
CCOC(=O)c1cnn(-c2ccccc2)c1-n1cccc1	-2	nt	-3	-3	107*	-1
COc1ccc(C#Cc2cnc3c(c2)C(=O)N([C@@H](C)CO)C[C@@H](C)[C@H](CN(C)C(=O)Nc2cccc(OC)c2)O3)cc1	nt	nt	nt	nt	112*	nt
COc1ccc(NC(=O)Nc2ccc3c(c2)C(=O)N([C@H](C)CO)C[C@@H](C)[C@@H](CN(C)Cc2ccc(C(F)(F)F)cc2)OCCCC[C@H](C)O3)cc1	nt	-3	nt	nt	158*	nt
CCOc1ccc(C(=O)NC2CC3CCCC(C2)N3Cc2ccccc2)cc1 (stereo unspecified)	50*	10	-2	-6	-13	-1
CC(=O)Nc1ccc(S[C@@H](CCN2CC[C@H](O)CCC2=O)c2ccccc2)cc1	0	-4	7	-1	-1	-1
CC(C)Nc1nc(NC(C)C)nc(N(C)n2cnnc2)n1	-1	nt	nt	-5	98*	-1
O=C1c2ccccc2-c2onc3ccc(NCc4ccco4)c1c23	12	nt	0	-130	-9	0
Cc1noc(C)c1NC(=O)N(C)C[C@@H]1OCCCC[C@@H](C)Oc2ccc(NS(=O)(=O)c3ccc(F)cc3)cc2C(=O)N([C@@H](C)CO)C[C@H]1C	nt	3	nt	nt	20	nt
CC(C1CC1)N(Cc1ccccc1)C(=O)NC(=O)c1ccccc1 (stereo unspecified)	-1	2	-2	-11	nt	0
SMILES	CAL PDZ FP-1	S100A4 inh HTS	CAL PDZ FP-2	dFosB act	Statin myotox sup	CDK5 inh
N=c1c(S(=O)(=O)c2ccc(Cl)cc2)cc2c(=O)n3ccccc3nc2n1CCc1ccccc1	-2	0	0	?	-34	-3
O=C(COc1ccccc1Cl)NCCc1ccc2c(c1)OCCO2	-2	-2	4	-5	nt	1
COCc1c(C(=O)OC)nnn1-c1ccccc1	-1	nt	-7	-3	130*	0
Cc1cc(C)n(C(=O)c2ccc(Cl)c(F)c2F)n1	0	5	-5	-2	nt	-1
C[C@@H]1CN([C@H](C)CO)C(=O)c2cccc(NC(=O)CCCCCC(=O)Nc3ccccc3N)c2O[C@@H]1CN(C)Cc1ccccc1	nt	-7	nt	nt	nt	nt
CCOC(=O)c1c(N)c(C#N)c2n1CCCCC2	nt	nt	37*	6	-4	1
O=C(Nc1ccc(C(=O)c2ccccc2)cc1)c1ccccc1	-4	-7	-3	-6	-36	-4
COc1ccc(Cn2c(CCC(=O)N3CCN(c4ccccn4)CC3)nc3ncccc3c2=O)cc1	-1	nt	-2	5	88*	-2
O=C(O)c1ccccc1NS(=O)(=O)c1cccc(C(F)(F)F)c1	-4	nt	nt	-1	16	-1
COc1ccc(CN(C)C[C@H]2OCCCC[C@@H](C)Oc3ccc(NS(C)(=O)=O)cc3C(=O)N([C@@H](C)CO)C[C@@H]2C)cc1	nt	-7	nt	nt	41	nt
c1cc2cc(-c3c(-c4ccc5c(c4)OCO5)noc3-c3ccsc3)ccc2[nH]1	-1	-3	12	-3	126*	1
O=C(NCc1ccccc1)c1ccc(C2SCC(=O)N2Cc2ccccc2)cc1 (stereo unspecified)	-1	nt	-4	-2	79*	-1
CCOc1ccccc1NC(C)C(=O)Nc1cc(C(F)(F)F)ccc1N1CCOCC1 (stereo unspecified)	0	nt	-2	-2	nt	2
CN(C)CCNC(=O)c1cccc2[nH]c(-c3ccncc3)nc12	0	0	-4	38*	nt	1
Nc1nc(Nc2cccc(F)c2)nc(NCc2ccco2)c1[N+](=O)[O-]	-1	1	nt	23*	nt	4
Cc1cccn2c(=O)c(C=O)c(N3CCCCCC3)nc12	-1	nt	nt	-1	101*	-1
CC(C)=NNC(=O)CN1C(=O)NC2NC(=O)NC21 (stereo unspecified)	-2	7	2	1	1	1
O=c1[nH]c(=O)n(C2CCCCCC2)c(O)c1C=NCc1ccc(F)cc1	-7	nt	34*	-32	9	-2
CCOc1cc(/C=N/NC(=O)c2cc(-c3cccc(OC)c3)nc3ccccc23)ccc1O	nt	-2	nt	nt	nt	nt
O=C(c1ccc(Cl)cc1)N1CCC(N2CCC(C(=O)N3CCOCC3)CC2)CC1	-2	-17	-3	-9	20	0
Cc1cc(C)c(NC(=O)CCCN2CCCC2)c(C)c1	1	-1	-1	3	0	-1
O=C(C[C@H]1CC[C@H]2NC[C@H](O)COC[C@@H]2O1)NCCN1CCCCC1	nt	115*	nt	nt	-14	nt
COc1cc(OC)cc(C(=O)NCc2cccnc2)c1	-1	nt	-1	-6	129*	2

Screening results deposited in PubChem by Broad Institute.
